Experimental data reported in ChEMBL document CHEMBL4673252, “Discovery and Early Clinical Development of Isobutyl 1-[8-Methoxy-5-(1-oxo-3H-isobenzofuran-5-yl)-[1,2,4]triazolo[1,5-a]pyridin-2-yl]cyclopropanecarboxylate (LEO 39652), a Novel "Dual-Soft" PDE4 Inhibitor for Topical Treatment of Atopic Dermatitis” (J Med Chem, 2020).

experiment: Half life in human whole blood at 0.1 uM by LC-MS/MS analysis; type: ADME, tissue-based; conditions: not given

| half-life at 0.1 µM [h] | SMILES |
| --- | --- |
| > 1 | COc1ccc(-c2cccc(C#N)c2)n2nc(C3(C(=O)OCC(C)C)CC3)nc12 |
| 0.217 | CCCOC(=O)C1(c2nc3c(OC)ccc(-c4ccc5c(c4)COC5=O)n3n2)CC1 |
| < 0.167 | COc1ccc(-c2ccc3c(c2)COC3=O)n2nc(C3(C(=O)OC[C@@H](C)CO)CC3)nc12 |
| 0.183 | CC[C@H](C)OC(=O)C1(c2nc3c(OC)ccc(-c4ccc5c(c4)COC5=O)n3n2)CC1 |
| < 0.167 | COc1ccc(-c2ccc3c(c2)COC3=O)n2nc(C3(C(=O)OC[C@H](C)CO)CC3)nc12 |
| > 1 | COC(=O)c1cccc(-c2ccc(OC)c3nc(C4(C(=O)NCC(C)C)CC4)nn23)c1 |
| < 0.167 | COc1ccc(-c2ccc3c(c2)COC3=O)n2nc(C3(C(=O)O[C@H]4CCOC4)CC3)nc12 |
| 0.183 | COc1ccc(-c2ccc3c(c2)COC3=O)n2nc(C3(C(=O)OC(C)C)CC3)nc12 |
| 0.383 | COc1ccc(-c2ccc3c(c2)COC3=O)n2nc(C3(C(=O)OC4CCCCC4)CC3)nc12 |
| 0.567 | COc1ccc(-c2ccc3c(c2)COC3=O)n2nc(C3(C(=O)OC4CCCCCC4)CC3)nc12 |
| < 0.167 | COc1ccc(-c2ccc3c(c2)COC3=O)n2nc(C3(C(=O)O[C@@H]4CCOC4)CC3)nc12 |
| > 1 | COC(=O)c1ccc(-c2ccc(OC)c3nc(C4CC4)nn23)cc1 |
| < 0.167 | COc1ccc(-c2ccc3c(c2)COC3=O)n2nc(C3(C(=O)NCC(C)C)CC3)nc12 |
| > 1 | COC(=O)c1cccc(-c2ccc(OC)c3nc(C4CC4)nn23)c1 |
| < 0.167 | COc1ccc(-c2ccc3c(c2)COC3=O)n2nc(C3(C(=O)OC4COC4)CC3)nc12 |
| 0.25 | COc1ccc(-c2cccc3c2COC3=O)n2nc(C3CC3)nc12 |
| > 1 | COc1ccc(-c2cccc3c2COC3=O)n2nc(C3(C(=O)NCC(C)C)CC3)nc12 |
| < 0.167 | COC(=O)C1(c2nc3c(OC)ccc(-c4ccc5c(c4)COC5=O)n3n2)CC1 |
| 0.283 | COc1ccc(-c2ccc3c(c2)COC3=O)n2nc(C3(C(=O)OC4CCCC4)CC3)nc12 |

experiment: Clearance in human liver microsomes at 0.5 uM incubated for 40 mins in presence of NADPH by LC-MS/MS analysis; type: ADME, Microsome; conditions: read-out: CLH
Procedure, shortened: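 Human liver microsomes (0.5 mg/mL) with 1 mM NADPH and 0.5 μM test compound, incubated for 40 min. Samples were taken before NADPH and at 5, 10, 20, 40 min, quenched with cold acetonitrile containing internal standard, and analysed by LC-MS/MS. Control incubations in buffer and without NADPH. Apparent clearance was calculated from depletion.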

| CLint scaled at 0.5 µM [mL/min/kg] | SMILES |
| --- | --- |
| > 200 | COc1ccc(-c2cccc(C#N)c2)n2nc(C3(C(=O)OCC(C)C)CC3)nc12 |
| 139 | CCCOC(=O)C1(c2nc3c(OC)ccc(-c4ccc5c(c4)COC5=O)n3n2)CC1 |
| 64 | COc1ccc(-c2ccc3c(c2)COC3=O)n2nc(C3(C(=O)OC[C@@H](C)CO)CC3)nc12 |
| > 200 | CC[C@H](C)OC(=O)C1(c2nc3c(OC)ccc(-c4ccc5c(c4)COC5=O)n3n2)CC1 |
| 66 | COc1ccc(-c2ccc3c(c2)COC3=O)n2nc(C3(C(=O)OC[C@H](C)CO)CC3)nc12 |
| > 200 | COC(=O)c1cccc(-c2ccc(OC)c3nc(C4(C(=O)NCC(C)C)CC4)nn23)c1 |
| 77 | COc1ccc(-c2ccc3c(c2)COC3=O)n2nc(C3(C(=O)O[C@H]4CCOC4)CC3)nc12 |
| 97 | COc1ccc(-c2ccc3c(c2)COC3=O)n2nc(C3(C(=O)OC(C)C)CC3)nc12 |
| < 10 | COc1ccc(-c2cccc(C#N)c2)n2nc(C3(CO)CC3)nc12 |
| > 200 | COc1ccc(-c2ccc3c(c2)COC3=O)n2nc(C3(C(=O)OC4CCCCC4)CC3)nc12 |
| 16 | COc1ccc(-c2cccc(C#N)c2)n2nc(C3(CCC(=O)O)CC3)nc12 |
| > 200 | COc1ccc(-c2ccc3c(c2)COC3=O)n2nc(C3(C(=O)OC4CCCCCC4)CC3)nc12 |
| 101 | COc1ccc(-c2ccc3c(c2)COC3=O)n2nc(C3(C(=O)O[C@@H]4CCOC4)CC3)nc12 |
| > 200 | COC(=O)c1ccc(-c2ccc(OC)c3nc(C4CC4)nn23)cc1 |
| > 200 | COc1ccc(-c2ccc3c(c2)COC3=O)n2nc(C3(C(=O)NCC(C)C)CC3)nc12 |
| 16 | COc1ccc(-c2cccc(C#N)c2)n2nc(C3(CCO)CC3)nc12 |
| > 200 | COC(=O)c1cccc(-c2ccc(OC)c3nc(C4CC4)nn23)c1 |
| 97 | COc1ccc(-c2ccc3c(c2)COC3=O)n2nc(C3(C(=O)OC4COC4)CC3)nc12 |
| < 10 | COc1ccc(-c2cccc3c2COC3=O)n2nc(C3CC3)nc12 |
| 95 | COc1ccc(-c2cccc3c2COC3=O)n2nc(C3(C(=O)NCC(C)C)CC3)nc12 |
| 193 | COC(=O)C1(c2nc3c(OC)ccc(-c4ccc5c(c4)COC5=O)n3n2)CC1 |
| > 200 | COc1ccc(-c2ccc3c(c2)COC3=O)n2nc(C3(C(=O)OC4CCCC4)CC3)nc12 |
| > 200 | COC(=O)c1ccc(-c2ccc(OC)c3nc(C4(C(=O)NCC(C)C)CC4)nn23)cc1 |
| 33 | COc1ccc(-c2cccc(C#N)c2)n2nc(C3(CCCO)CC3)nc12 |
| < 10 | COc1ccc(-c2cccc(C#N)c2)n2nc(C3(C(=O)O)CC3)nc12 |
| < 10 | COc1ccc(-c2cccc(C#N)c2)n2nc(C3(CC(=O)O)CC3)nc12 |

experiment: Half life in human keratinocytes at 1 uM by LC-MS/MS analysis; type: ADME, cell-based, Keratinocyte; conditions: not given
Procedure, shortened: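 Plated human epidermal keratinocytes (1 × 10⁴ cells/well) with 1 μM compound in duplicate for up to 24 h; sampled at 0, 1, 2, 4, 24 h, acetonitrile precipitation, LC-MS/MS. Controls in growth medium. Half-life reported.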

| half-life at 1 µM [h] | SMILES |
| --- | --- |
| > 12 | COc1ccc(-c2cccc(C#N)c2)n2nc(C3(C(=O)OCC(C)C)CC3)nc12 |
| > 12 | CCCOC(=O)C1(c2nc3c(OC)ccc(-c4ccc5c(c4)COC5=O)n3n2)CC1 |
| > 12 | COc1ccc(-c2ccc3c(c2)COC3=O)n2nc(C3(C(=O)OC[C@@H](C)CO)CC3)nc12 |
| > 12 | CC[C@H](C)OC(=O)C1(c2nc3c(OC)ccc(-c4ccc5c(c4)COC5=O)n3n2)CC1 |
| > 12 | COc1ccc(-c2ccc3c(c2)COC3=O)n2nc(C3(C(=O)OC[C@H](C)CO)CC3)nc12 |
| > 12 | COC(=O)c1cccc(-c2ccc(OC)c3nc(C4(C(=O)NCC(C)C)CC4)nn23)c1 |
| > 12 | COc1ccc(-c2ccc3c(c2)COC3=O)n2nc(C3(C(=O)O[C@H]4CCOC4)CC3)nc12 |
| > 12 | COc1ccc(-c2ccc3c(c2)COC3=O)n2nc(C3(C(=O)OC(C)C)CC3)nc12 |
| > 12 | COc1ccc(-c2ccc3c(c2)COC3=O)n2nc(C3(C(=O)OC4CCCCC4)CC3)nc12 |
| 3.7 | COc1ccc(-c2ccc3c(c2)COC3=O)n2nc(C3(C(=O)OC4CCCCCC4)CC3)nc12 |
| > 12 | COc1ccc(-c2ccc3c(c2)COC3=O)n2nc(C3(C(=O)O[C@@H]4CCOC4)CC3)nc12 |
| > 12 | COC(=O)c1ccc(-c2ccc(OC)c3nc(C4CC4)nn23)cc1 |
| 10 | COc1ccc(-c2ccc3c(c2)COC3=O)n2nc(C3(C(=O)NCC(C)C)CC3)nc12 |
| > 12 | COC(=O)c1cccc(-c2ccc(OC)c3nc(C4CC4)nn23)c1 |
| > 12 | COc1ccc(-c2ccc3c(c2)COC3=O)n2nc(C3(C(=O)OC4COC4)CC3)nc12 |
| > 12 | COc1ccc(-c2cccc3c2COC3=O)n2nc(C3CC3)nc12 |
| > 12 | COc1ccc(-c2cccc3c2COC3=O)n2nc(C3(C(=O)NCC(C)C)CC3)nc12 |
| > 12 | COC(=O)C1(c2nc3c(OC)ccc(-c4ccc5c(c4)COC5=O)n3n2)CC1 |
| 12 | COc1ccc(-c2ccc3c(c2)COC3=O)n2nc(C3(C(=O)OC4CCCC4)CC3)nc12 |
| 9 | COC(=O)c1ccc(-c2ccc(OC)c3nc(C4(C(=O)NCC(C)C)CC4)nn23)cc1 |
